Test results from ChEMBL document CHEMBL2176891, “Structural investigation of anti-Trypanosoma cruzi 2-iminothiazolidin-4-ones allows the identification of agents with efficacy in infected mice” (J Med Chem, 2012).
Active and inactive are the calls of the source. No cut-off for these calls is given here.

Experiments:
[1] = Cytotoxicity against BALB/c mouse splenocytes assessed as highest nontoxic concentration by measuring [3H]-thymidine incorporation after 24 hrs by beta-radiation counting; assay type: cell-based, Splenocyte; details: mouse, splenocytes, read-out: Activity
Summary of the method: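 BALB/c splenocytes, 5 × 10⁶ cells/well in RPMI-1640 with 10% FBS. Compound in DMSO at 1.0, 10 and 100 μg/mL or more, triplicate; untreated and saponin controls. 24 h at 37 °C, 5% CO₂. 1.0 μCi ³H-thymidine added, incorporation read by β-counting as % of untreated. Highest nontoxic concentration estimated.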

[2] = target: Cruzipain (Trypanosoma cruzi) (UniProt P25779); assay: Inhibition of Trypanosoma cruzi recombinant cruzain using Z-FR-AMC as substrate at 20 uM preincubated for 10 mins before substrate addition
Trypanosoma cruzi [3] = assay: Antitrypanosomal activity against trypomastigotes of Trypanosoma cruzi Y infected in LLC-MK2 cells assessed as parasite motility after 24 hrs; assay type: functional, organism-based; details: LLC-MK2, 24 h
Summary of the method: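 Y strain bloodstream trypomastigotes taken from LLC-MK2 culture supernatant, 4 × 10⁵ cells/well. Five compound concentrations (DMSO), triplicate, 24 h at 37 °C, 5% CO₂. Viable parasites judged by motility in a Neubauer chamber. Inhibition calculated relative to untreated culture; IC50 by nonlinear regression.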

Trypanosoma cruzi [4] = assay: Antitrypanosomal activity against epimastigotes of Trypanosoma cruzi Y in axenic culture assessed as parasite motility after 11 days; details: 264 h
Trypanosoma cruzi [5] = assay: Antitrypanosomal activity against trypomastigotes of Trypanosoma cruzi Y infected in mouse peritoneal macrophages assessed as reduction of intracellular parasite level at 10 uM after 4 days; assay type: functional, organism-based
Summary of the method: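 Peritoneal exudate macrophages, 2 × 10⁵/well on coverslips, infected with Y strain trypomastigotes at 10 parasites per macrophage for 2 h, then washed. Compound in DMSO added for 6 h, medium replaced, culture continued 4 days. After methanol fixation and Giemsa staining, 100 cells per slide counted for % infected macrophages and amastigotes per cell. IC50 based on % infected cells versus untreated.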

[6] = target: Cruzipain (Trypanosoma cruzi) (UniProt P25779); assay: Inhibition of Trypanosoma cruzi recombinant cruzain using Z-FR-AMC as substrate at 100 uM preincubated for 10 mins before substrate addition
Summary of the method: (§1)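 Recombinant cruzain preincubated 10 min at room temperature with compound (DMSO) in phosphate buffer containing EDTA, 100 mM NaCl and DTT. Z-FR-AMC then added; final 0.5 nM enzyme and 2 μM substrate. Fluorescence read at 1, 5 and 10 min; % inhibition versus no-inhibitor control. Single-point values are triplicate means; IC50 by nonlinear regression from multiple concentrations. Some runs used 0.01% Triton X-100.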

Cathepsin S = Cathepsin S (Homo sapiens, UniProt P25774); assay: Inhibition of recombinant cathepsin S using ZFR-pNA as substrate preincubated for 45 mins
Summary of the method: (§2)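 Recombinant cathepsin L or S activated with 1 mM DTT in 0.1 M acetate pH 5.5. Preincubated 45 min at room temperature with compound in phosphate buffer with 0.1% BSA, 1 mM EDTA and 0.001% Tween. Z-FR-pNA added, reaction 5 min; final 30 nM enzyme and 5.0 μM substrate. Triplicate runs; IC50 from at least seven concentrations.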

Procathepsin L [7] = target: T1, Procathepsin L (Homo sapiens, UniProt P07711); assay: Inhibition of recombinant cathepsin L using ZFR-pNA as substrate preincubated for 45 mins; summary of the method: as §2
Target sequence in this assay (P07711 whole entry): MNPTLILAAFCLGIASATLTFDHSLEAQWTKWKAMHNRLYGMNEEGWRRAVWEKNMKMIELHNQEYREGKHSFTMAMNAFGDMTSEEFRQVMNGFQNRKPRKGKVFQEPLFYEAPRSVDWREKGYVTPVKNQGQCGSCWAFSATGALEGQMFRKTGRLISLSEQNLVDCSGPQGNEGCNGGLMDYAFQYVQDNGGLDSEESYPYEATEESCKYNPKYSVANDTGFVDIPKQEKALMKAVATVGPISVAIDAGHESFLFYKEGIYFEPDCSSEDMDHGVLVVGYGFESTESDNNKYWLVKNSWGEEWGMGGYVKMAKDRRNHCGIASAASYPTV

Cruzipain = Cruzipain (Trypanosoma cruzi, UniProt P25779); assay: Inhibition of Trypanosoma cruzi recombinant cruzain using Z-FR-AMC as substrate preincubated for 10 mins before substrate addition; summary of the method: as §1
Procathepsin L [8] = target: T1, Procathepsin L; assay: Inhibition of recombinant cathepsin L using ZFR-pNA as substrate at 100 uM preincubated for 45 mins; summary of the method: as §2
Target sequence in this assay (P07711 114-333 limits assumed): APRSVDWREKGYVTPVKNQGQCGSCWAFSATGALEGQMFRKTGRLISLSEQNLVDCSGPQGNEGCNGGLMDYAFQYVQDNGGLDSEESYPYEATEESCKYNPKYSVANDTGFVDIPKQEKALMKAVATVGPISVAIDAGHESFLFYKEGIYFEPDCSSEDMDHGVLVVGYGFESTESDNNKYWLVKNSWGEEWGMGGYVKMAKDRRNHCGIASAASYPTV

Chain of Cathepsin S (P25774 whole entry): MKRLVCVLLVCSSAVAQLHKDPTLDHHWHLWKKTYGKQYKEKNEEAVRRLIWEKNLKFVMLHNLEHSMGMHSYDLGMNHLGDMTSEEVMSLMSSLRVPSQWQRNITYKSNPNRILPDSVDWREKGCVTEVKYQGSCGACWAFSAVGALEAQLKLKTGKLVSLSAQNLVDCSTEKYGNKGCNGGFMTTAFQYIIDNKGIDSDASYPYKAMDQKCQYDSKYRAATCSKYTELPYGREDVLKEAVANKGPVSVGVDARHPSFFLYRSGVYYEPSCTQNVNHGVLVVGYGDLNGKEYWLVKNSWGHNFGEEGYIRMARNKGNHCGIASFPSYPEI
Chain of Cruzipain (P25779 whole entry): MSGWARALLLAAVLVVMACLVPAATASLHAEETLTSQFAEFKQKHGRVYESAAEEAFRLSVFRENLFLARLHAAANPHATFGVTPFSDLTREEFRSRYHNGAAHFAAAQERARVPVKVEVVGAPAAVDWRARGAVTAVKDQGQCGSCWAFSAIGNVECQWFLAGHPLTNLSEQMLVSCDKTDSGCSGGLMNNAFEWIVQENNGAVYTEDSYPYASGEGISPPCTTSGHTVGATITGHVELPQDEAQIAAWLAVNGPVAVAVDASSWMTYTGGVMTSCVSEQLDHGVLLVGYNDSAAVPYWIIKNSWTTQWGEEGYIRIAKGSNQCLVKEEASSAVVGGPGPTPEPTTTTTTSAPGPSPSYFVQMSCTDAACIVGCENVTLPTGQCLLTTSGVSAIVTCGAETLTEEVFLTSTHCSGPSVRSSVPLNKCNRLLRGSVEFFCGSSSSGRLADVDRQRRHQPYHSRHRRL
Chain of Cruzipain (Trypanosoma cruzi) (P25779 123-467 limits assumed): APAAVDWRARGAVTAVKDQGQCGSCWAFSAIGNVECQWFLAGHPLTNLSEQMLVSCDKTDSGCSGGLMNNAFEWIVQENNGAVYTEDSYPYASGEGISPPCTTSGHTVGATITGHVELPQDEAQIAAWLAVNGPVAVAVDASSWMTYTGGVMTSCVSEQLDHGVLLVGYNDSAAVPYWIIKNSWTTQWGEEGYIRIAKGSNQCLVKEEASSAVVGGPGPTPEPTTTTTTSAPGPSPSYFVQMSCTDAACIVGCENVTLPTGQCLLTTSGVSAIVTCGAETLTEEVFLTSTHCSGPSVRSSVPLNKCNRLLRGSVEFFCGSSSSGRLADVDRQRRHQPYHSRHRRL

| Structure (SMILES) | MNTC at 24 h [1] [µg/mL] | inhibition [2] | IC50 (Trypanosoma cruzi [3]) [µM] | IC50 (Trypanosoma cruzi [4]) [µM] | Activity (Trypanosoma cruzi [5]) | inhibition [6] [%] | IC50 (Cathepsin S) [µM] | IC50 (Procathepsin L [7]) [µM] | IC50 (Cruzipain; read-out: IC50) [µM] | inhibition (Procathepsin L [8]) [%] | IC50 (Cruzipain) |
| --- | --- | --- | --- | --- | --- | --- | --- | --- | --- | --- | --- |
| COc1ccc(-c2csc(N/N=C(\C)COc3ccccc3)n2)cc1 | 100 | inactive | 17.8 | 14.9 |  |  |  |  |  |  |  |
| C/C(COc1ccccc1)=N\Nc1nc(-c2ccc(F)cc2)cs1 | > 100 | inactive | 11.5 | 41.3 |  |  |  |  |  |  |  |
| C/C(COc1ccccc1)=N\Nc1nc(-c2ccc(Cl)cc2)cs1 | 100 | 13% |  | 57.1 |  |  |  |  |  |  |  |
| C/C(COc1ccccc1)=N\Nc1nc(-c2ccc(Br)cc2)cs1 | 100 | 25% |  | 49.8 |  |  |  |  |  |  |  |
| C/C(COc1ccccc1)=N\Nc1nc(-c2ccc([N+](=O)[O-])cc2)cs1 | 100 | inactive | 5.7 | 1.9 | Active |  |  |  |  |  |  |
| C/C(COc1ccccc1)=N\Nc1nc(-c2cccc([N+](=O)[O-])c2)cs1 | 100 | inactive | 3.8 | 4 |  |  |  |  |  |  |  |
| C/C(COc1ccccc1)=N\Nc1nc(-c2ccc(Cl)c(Cl)c2)cs1 | 25 | 20% | 17 | 19 |  |  |  |  |  |  |  |
| C/C(COc1ccccc1)=N\Nc1nc(-c2ccc(Cl)cc2Cl)cs1 | < 1 | 40% | 17 | 42.2 |  |  |  |  |  |  |  |
| C/C(COc1ccccc1)=N\Nc1nc(-c2ccc(Cl)c(Cl)c2Cl)cs1 | > 1 | inactive |  |  |  |  |  |  |  |  |  |
| C/C(COc1ccccc1)=N\Nc1nc(-c2ccc(C(C)(C)C)cc2)cs1 | 50 | inactive |  |  |  |  |  |  |  |  |  |
| C/C(COc1ccccc1)=N\Nc1nc(-c2ccc3ccccc3c2)cs1 | > 100 | inactive | 36.4 | 83 |  |  |  |  |  |  |  |
| C/C(COc1ccccc1)=N\Nc1nc(-c2ccco2)cs1 | > 100 |  | 17.7 |  |  | 4.7 |  |  |  |  |  |
| C/C(COc1ccccc1)=N\N=c1\scc(-c2ccccc2)n1C | 10 | inactive | 175 | 25.6 |  |  |  |  |  |  |  |
| C/C(COc1ccccc1)=N\N=c1\scc(-c2ccccc2)n1-c1ccccc1 | > 100 | inactive | 61.1 | 2.6 |  |  |  |  |  |  |  |
| C/C(COc1ccccc1)=N\N=C1\SCC(=O)N1c1ccccc1 | > 100 | 66% | 18 | 25.8 |  |  | > 100 | > 100 | 10.2 | 0 |  |
| C/C(COc1ccccc1)=N\Nc1nc(-c2ccccn2)cs1 | 100 | inactive | 34.8 | 11.8 |  |  |  |  |  |  |  |

| Structure (SMILES) | MNTC at 24 h [1] [µg/mL] | inhibition [2] | IC50 (Trypanosoma cruzi [3]) [µM] | IC50 (Trypanosoma cruzi [4]) [µM] | Activity (Trypanosoma cruzi [5]) | inhibition [6] [%] | IC50 (Cathepsin S) [µM] | IC50 (Procathepsin L [7]) [µM] | IC50 (Cruzipain; read-out: IC50) [µM] | inhibition (Procathepsin L [8]) [%] | IC50 (Cruzipain) |
| --- | --- | --- | --- | --- | --- | --- | --- | --- | --- | --- | --- |
| C/C(COc1ccccc1)=N\Nc1nc(-c2cccnc2)cs1 | 100 | inactive | 12.3 | 20.5 |  |  |  |  |  |  |  |
| C/C(COc1ccccc1)=N\Nc1nc(-c2ccc(C)cc2)cs1 | 100 | inactive | 49.7 | 67 |  |  |  |  |  |  |  |
| C/C(COc1ccccc1)=N\N=C1\SCC(=O)N1C | > 100 | 0% |  |  |  |  |  |  |  |  | ND(Insoluble) |
| C/C(COc1ccccc1)=N\N=C1\SC(C)C(=O)N1c1ccccc1 (racemic) | 100 | 50% | 29 | 31.8 | Active |  |  |  | 10.8 | 0 |  |
| CCC1S/C(=N/N=C(\C)COc2ccccc2)NC1=S (racemic) | 25 | 48% | 31.5 | 26.1 |  |  |  | 13.8 | 18.7 | 81 |  |
| CCC1S/C(=N/N=C(\C)COc2ccccc2)N(c2ccc(C)cc2)C1=O (racemic) | 100 | 65% | 19.9 | 15 |  |  |  |  | 11.8 |  |  |
| CCC1S/C(=N/N=C(\C)COc2ccccc2)N(c2ccc(OC)cc2)C1=O (racemic) | 100 | 71% | 9 | 6.8 |  |  |  |  | 8.7 |  |  |
| CCC1S/C(=N/N=C(\C)COc2ccccc2)N(C2CCCCC2)C1=O (racemic) | > 100 | 10% |  |  |  |  |  |  |  |  |  |
| C/C(COc1ccccc1)=N\N=C1/NC(=O)C(C)S1 (racemic) | > 100 | 3% |  |  |  |  |  |  |  | 0 |  |
| CCC1S/C(=N/N=C(\C)COc2ccccc2)NC1=O (racemic) | > 100 | 5% |  |  |  |  |  |  |  | 5 |  |
| C/C(COc1ccccc1)=N\N=C1/NC(=O)C(C(C)C)S1 (racemic) | > 100 | 60.8% | 16.8 | 12.2 |  |  |  |  | 18.9 | 11 |  |
| C/C(COc1ccccc1)=N\N=C1\SC(C)C(=O)N1C (racemic) | 25 | 0% |  |  |  |  |  |  |  |  |  |
| CCC1S/C(=N/N=C(\C)COc2ccccc2)N(C)C1=O (racemic) | > 100 | 50% |  |  |  |  | > 100 | > 100 | 31.9 | 6 |  |
| C/C(COc1ccccc1)=N\N=C1\SC(C(C)C)C(=O)N1C (racemic) | > 100 | 81% | 10.7 | 14 |  |  | > 100 | > 100 | 8 | 0 |  |
| CC1CS(=O)(=O)CCN1/N=C/c1ccc([N+](=O)[O-])o1 (stereo not given) [NIFURTIMOX] | 1 |  | 2.7 | 1.9 |  |  |  |  |  |  |  |
